Source: PubChem (several laboratories)
GRK2 inh: blocks RNA aptamer binding to human GRK2; bead flow cytometry, FAM-aptamer displacement from GRK2; inhibition of aptamer binding, % at 10 µM; 330,000 compounds, 0.59% hits;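 active = inhibition of aptamer binding above 40%, roughly 3 SD of noise, on plates passing a quality check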;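 also: median bead fluorescence of bound FAM aptamer so fluorescent compounds give negative values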
ABHD5-PLIN5 inh: blocks binding of human ABHD5 to perilipin-5; Q00G26+Q8WTS1; Split G. princeps luciferase complementation, luminescence, 4 h; inhibition, % at 4 µM; 360,000 compounds, 0.78% hits;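 active = inhibition above the mean inhibition across every tested compound plus 3 SD, cut at about 22% in these data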;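 also: 0% = DMSO only wells and the 100% control is not disclosed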
NadD inh: blocks S. aureus nicotinate mononucleotide adenylyltransferase. inhibition, % at 20 µM. purified NadD enzyme, colorimetric absorbance read-out. 360,000 compounds, 0.78% hits; in the data active = inhibition above about 26%
SENP1 inh: inhibitors of human SENP1 SUMO protease catalytic domain; recombinant SENP1 catalytic domain, CyPet-SUMO1-YPet FRET cleavage; inhibition, % at 10 µM; 360,000 compounds, 0.21% hits; AID 624204;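 active = inhibition at least 30% at 10 µM, raw YFP signal under a set limit, fluorescence ratio 0.5 to 1.5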;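 also: 0% = enzyme with DMSO and 100% = no enzyme wells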
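Assay system: hSENP1 catalytic domain, recombinant. Amount: SENP1 enzyme, 20 pM final. Schedule: 50 min reaction, RT, dark. Technique: FRET, CFP and YFP emission. Control set: no-enzyme wells low, DMSO-plus-enzyme wells high control.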
Beta2AR agonist: human beta-2 adrenergic receptor agonism by FAP; 340,000 compounds, 0.43% hits; Am2.2-beta2AR cells, FAP receptor internalization, flow cytometry; response, % (no concentration beside the values); AID 504454; P07550;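 active = response above a set limit, near 3 SD of response in nonfluorescent compounds, cut at about 42% in these data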
ABHD5-PLIN5 conf: confirmation of human ABHD5-PLIN5 interaction inhibitors; shares compounds with ABHD5-PLIN5 inh; biochemical ABHD5-PLIN5 interaction, luminescence; inhibition, % at 4 µM; 2,200 compounds, 67% hits; in the data active = inhibition above about 23%;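 also: 0% = DMSO vehicle wells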
HNF4 split-luc: counter-screen for ABHD5-PLIN5 inhibitors: HNF4 split-luciferase; shares compounds with ABHD5-PLIN5 inh; HNF4 dimerization, luminescence, biochemical; 2,200 compounds, 77% hits; inhibition, % at 4 µM;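 active = mean inhibition across replicate wells exceeding the computed hit threshold, cut at about 13% in these data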;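 also: light from luciferase halves that rejoin when HNF4 fusion proteins dimerize; 0% = DMSO only wells and the 100% control is not given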
Target sequence (P41235 whole entry, looked up, the tested form may be a part): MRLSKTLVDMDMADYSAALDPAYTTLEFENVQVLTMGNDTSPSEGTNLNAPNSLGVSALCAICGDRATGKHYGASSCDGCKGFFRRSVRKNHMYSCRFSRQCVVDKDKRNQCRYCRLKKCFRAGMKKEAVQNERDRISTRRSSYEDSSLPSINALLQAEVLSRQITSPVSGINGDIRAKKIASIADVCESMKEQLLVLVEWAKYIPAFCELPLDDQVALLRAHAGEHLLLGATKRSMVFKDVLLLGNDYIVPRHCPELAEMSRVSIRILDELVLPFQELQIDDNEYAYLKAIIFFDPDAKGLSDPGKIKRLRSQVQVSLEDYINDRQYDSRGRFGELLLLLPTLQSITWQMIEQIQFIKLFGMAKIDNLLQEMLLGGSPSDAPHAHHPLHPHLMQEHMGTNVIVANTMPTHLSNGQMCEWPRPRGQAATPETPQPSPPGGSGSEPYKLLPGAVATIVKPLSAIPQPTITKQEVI
* marks the source's active call; other numbers are inactive results; . = no result given. An excerpt weighted towards active compounds, which were near 2.5% of everything screened.

SMILES	GRK2 inh	ABHD5-PLIN5 inh	NadD inh	SENP1 inh	Beta2AR agonist	ABHD5-PLIN5 conf	HNF4 split-luc
CCCc1nnc(NC(=O)c2nc(S(=O)(=O)Cc3ccc(C)cc3)ncc2Cl)s1	0.0	44.0*	6.9	2.8	16.8	76.9*	52.6*
O=C1/C(=C\c2ccncc2)CCc2ccccc21	1.0	31.8*	-0.8	3.6	-1.7	63.3*	60.0*
Cc1ccsc1/C=N/NC(=O)CNC(=O)c1cccc([N+](=O)[O-])c1C	2.0	24.9*	0.4	3.5	2.2	1.7	0.3
Cc1ccc(C2Nc3ccc4ccccc4c3C3=C2C(=O)CC(C)(C)C3)o1 (stereo not drawn)	0.0	29.6*	-0.2	-46.7	3.5	4.1	7.3
O=C(NCC(c1ccccc1Cl)N1CCCC1)c1ccc(N2CCCC2=O)cc1 (stereo not drawn)	.	-3.0	-2.2	0.6	11.4	.	.
CCCCC[C@H]1CN(C2CCCCC2)C(=O)[C@@H]1CC(=O)NCc1ccccc1	3.0	11.8	2.4	0.2	-3.3	.	.
CCCCN(C(=O)C1CCCO1)c1c(N)n(CC(C)C)c(=O)[nH]c1=O (stereo not drawn)	5.0	-9.5	-0.3	-7.0	1.3	.	.
CN1CCS/C1=C/C=C1/SC(=S)N(Cc2ccccc2)C1=O	0.0	25.3*	-1.8	38.6	-99.9	22.3*	17.7*
CN(Cc1cccnc1)C(=O)c1cc(S(=O)(=O)Nc2ccccc2F)ccc1Cl	.	5.9	-3.3	-1.1	3.4	.	.
CCOC(=O)c1c(NC(=O)/C=C/C(=O)O)sc(C)c1-c1ccc(C(C)(C)C)cc1	0.0	34.7*	12.2	4.0	16.4	71.3*	27.2*
COc1ccc(OC)c(C2C(C#N)=C(N)Oc3cc(N)ccc32)c1 (stereo not drawn)	0.0	-4.6	13.0	-23.3	7.3	.	.
COc1ccc(C(=O)/C=C/c2ccc3c(c2)OCCO3)cc1	0.0	4.1	-10.4	-17.3	6.0	.	.
O=C1C=C(c2ccccc2)C(c2ccccc2)C1O (stereo not drawn)	.	0.1	-0.1	-1.6	1.3	.	.
CN(CCc1ccccc1)C(=O)c1ccc(NC(=O)Cc2ccc([N+](=O)[O-])cc2)cc1	0.0	-2.4	-3.6	4.7	2.9	.	.
COc1cc(C=CC(=O)c2ccccc2)cc(OC)c1OC	.	47.9*	-3.5	0.8	.	68.4*	49.8*
CCc1ccccc1NC(=O)CNC(=O)CNC(=O)c1cccs1	0.0	-4.4	0.2	0.2	0.2	.	.
O=C1CSCC(=O)N1c1ccccc1	2.0	3.1	-2.4	1.7	-1.6	.	.
CN(C)c1ccc(/C=N/NC(=O)c2ccccc2)cc1	2.0	-3.6	-0.4	-2.0	-1.2	.	.
CC(C)C(=O)NC(c1ccc(Cl)cc1Cl)c1ccc2cccnc2c1O (stereo not drawn)	3.0	29.3*	14.6	1.6	28.4	15.1	5.0
O=S(=O)(Nc1ccc(C(O)(C(F)(F)F)C(F)(F)F)cc1)c1ccc(Cl)c2nonc12	.	42.0*	-7.7	-1.1	.	51.4*	47.7*
CCOC(=O)N1CCc2c(sc(NC(=O)CCS(=O)(=O)c3ccccc3)c2C(N)=O)C1	1.0	29.8*	-2.5	-9.2	1.4	24.4*	37.4*
CN(O)/C=C1\C(=O)Nc2ccccc21	1.0	-33.6	5.0	-0.4	6.6	.	.
COc1cc(O)c(C(=O)/C=C/c2ccccc2)c(OC)c1	1.0	26.7*	1.6	3.1	2.8	50.2*	44.2*
CC(=O)N1CCc2c(sc(NC(=O)CCS(=O)(=O)c3ccccc3)c2C(N)=O)C1	0.0	-2.1	4.1	-39.6	-5.3	.	.
COC(=O)c1ccc2nc(C3CCCCC3)c(Cc3ccccc3C(F)(F)F)n2c1	.	-1.8	6.8	-4.3	.	.	.
NC(=O)CC(NC(=O)Cc1ccc(Cl)cc1)c1ccc(NC2CCCCCCC2)c([N+](=O)[O-])c1 (stereo not drawn)	0.0	-15.2	-9.5	1.5	0.5	.	.
